Test results: ChEMBL document CHEMBL1158479, “Synthesis and preliminary in vitro biological evaluation of 4-[(4-hydroxyphenyl)sulfanyl]but-3-en-2-one, a 4-mercaptophenol derivative designed as a novel bifunctional antimelanoma agent” (J Med Chem, 2009)

Legend:
[1] = tested on: glutathione S-transferase; assay: Stability assessed as half life in presence of rat glutathione S-transferase; format: ADME
[2] = tested on: glutathione S-transferase; assay: Stability assessed as half life at pH 8 in presence of rat glutathione S-transferase; format: ADME
[3] = tested on: glutathione S-transferase; assay: Stability assessed as half life at pH 7.4 in presence of rat glutathione S-transferase; format: ADME
[4] = tested on: glutathione S-transferase; assay: Stability assessed as half life at pH 7.4 in presence of rat glutathione S-transferase in liver cytosol; format: physicochemical
Method in brief: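 The GSH reaction was run at pH 7.4 with and without rat liver cytosol, which served as the glutathione S-transferase source. t1/2 was derived from the time course of reaction with GSH.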

[5] = Cytotoxicity against mouse B16-F1 cells after 48 hrs by MTT assay; format: functional, cell-based
[6] = Cytotoxicity against mouse B16-F1 cells at 100 uM after 48 hrs by MTT assay relative to control in presence of 1-phenyl-2-thiourea; format: functional
[7] = Cytotoxicity against mouse B16-F1 cells at 100 uM after 48 hrs by MTT assay relative to control; format: functional
[8] = Cytotoxicity against mouse B16-F1 cells at 100 uM after 48 hrs by MTT assay relative to control in presence of N-acetyl-L-cysteine; format: functional
[9] = substrate: O=C(O)CSc1ccc(O)cc1; assay: (§1) Activity of mushroom tyrosinase assessed as o-quinone formation; settings: Agaricus bisporus
Method in brief: (§2)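 Mushroom tyrosinase kinetics were run by measuring the initial rate of enzyme-catalyzed o-quinone formation over increasing substrate concentrations. Km and Vmax were derived from these rates, and kcat and kcat/Km were calculated from them.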

[10] = substrate: O=C(O)CCSc1ccc(O)cc1; assay: as §1; settings: Agaricus bisporus; method in brief: as §2
[11] = substrate: COc1ccc(O)cc1; assay: as §1; settings: Agaricus bisporus; method in brief: as §2
[12] = substrate: O=C(O)CSc1ccc(O)cc1; assay: (§3) Ratio of Kcat to Km of mushroom tyrosinase; settings: Agaricus bisporus; method in brief: as §2
[13] = substrate: O=C(O)CCSc1ccc(O)cc1; assay: as §3; settings: Agaricus bisporus; method in brief: as §2
[14] = substrate: COc1ccc(O)cc1; assay: as §3; settings: Agaricus bisporus; method in brief: as §2

## CC(=O)/C=C\Sc1ccc(O)cc1
[1]
  half-life: 7.24 min
[2]
  half-life: 18.4 min
[3]
  half-life: 38.6 min

## CC(=O)/C=C/Sc1ccc(O)cc1
[1]
  half-life: 2.2 min
[2]
  half-life: 6.1 min
[3]
  half-life: 20.5 min

## Oc1ccc(SSc2ccc(O)cc2)cc1
[4]
  half-life: < 1 min
[5]
  IC50: 21.2 µM
[6]
  Activity: 0%
[7]
  Activity: 0.2%
[8]
  Activity: 22.5%

## COc1ccc(O)cc1 [MEQUINOL]
[6]
  Activity: 78.7%
[7]
  Activity: 61.3%
[8]
  Activity: 60%

B1: Tyrosinase (Agaricus bisporus), O42713 (protein)
chain: MSLIATVGPTGGVKNRLNIVDFVKNEKFFTLYVRSLELLQAKEQHDYSSFFQLAGIHGLPFTEWAKERPSMNLYKAGYCTHGQVLFPTWHRTYLSVLEQILQGAAIEVAKKFTSNQTDWVQAAQDLRQPYWDWGFELMPPDEVIKNEEVNITNYDGKKISVKNPILRYHFHPIDPSFKPYGDFATWRTTVRNPDRNRREDIPGLIKKMRLEEGQIREKTYNMLKFNDAWERFSNHGISDDQHANSLESVHDDIHVMVGYGKIEGHMDHPFFAAFDPIFWLHHTNVDRLLSLWKAINPDVWVTSGRNRDGTMGIAPNAQINSETPLEPFYQSGDKVWTSASLADTARLGYSYPDFDKLVGGTKELIRDAIDDLIDERYGSKPSSGARNTAFDLLADFKGITKEHKEDLKMYDWTIHVAFKKFELKESFSLLFYFASDGGDYDQENCFVGSINAFRGTAPETCANCQDNENLIQEGFIHLNHYLARDLESFEPQDVHKFLKEKGLSYKLYSRGDKPLTSLSVKIEGRPLHLPPGEHRPKYDHTQARVVFDDVAVHVIN
[9]
  Km: 22.4 µM
  kcat: 0.461 s⁻¹
[10]
  Km: 31.5 µM
  kcat: 0.972 s⁻¹
[11]
  Km: 46.8 µM
  kcat: 0.24 s⁻¹
[12]
  kcat/Km: 20600
[13]
  kcat/Km: 31000
[14]
  kcat/Km: 5140
